Test results as given in ChEMBL document CHEMBL1275435, “A naturally occurring proline-to-alanine amino acid change in Fks1p in Candida parapsilosis, Candida orthopsilosis, and Candida metapsilosis accounts for reduced echinocandin susceptibility” (Antimicrob Agents Chemother, 2008).
Values after ≈ are worked out from the molar mass of the structure shown. *1 amine or outer side, *2 acyl side, *3 side chain or, on linkers, in order; H or OH if unused. Where a SMILES comes first, the peptide text is derived from it. Bridges are numbered along the chain shown (N, C = ends). [ ]: non-standard residue; d: D form. The star is where a group is joined. hTyr(3S-OH,4S-OH,3'-OSO3H) = N[C@H](C(=O)O)[C@H](O)[C@@H](O)c1ccc(O)c(OS(=O)(=O)O)c1; Orn(4R-OH,5R-OH) = O=C([C@H](C[C@@H](O)[C@@H](O)N[*:3])N[*:1])[*:2]; Pro(3S-OH,4S-Me) = C[C@H]1CN[C@H](C(=O)O)[C@H]1O; X1 = CCCCCOc1ccc(-c2cc(-c3ccc(C(=O)*)cc3)no2)cc1; Gln(3R-OH) = NC(=O)C[C@@H](O)[C@H](N)C(=O)O; Hyp = O=C(O)[C@@H]1C[C@@H](O)CN1

Columns and labels:
[1] = Inhibition of Candida parapsilosis ATCC 22019 glucan synthase by assessed as [3H]UDPG incorporation
Procedure, shortened: (§1)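 Cells were grown with vigorous shaking at 30°C to early stationary phase in YPD. Membrane GS was partially purified by product entrapment, using 10-fold more cells for low-activity strains. The polymerization assay was started by adding GS, with drug serially diluted from 0.01 to 10,000 ng/ml. Reactions ran 60 min at 25°C and were stopped on ice. IC50 came from sigmoidal variable-slope fits, as arithmetic means ± SD of three repetitions on three days.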

[2] = Inhibition of Candida glabrata T51916 glucan synthase assessed as [3H]UDPG incorporation; parameters: species or system Nakaseomyces glabratus; procedure, shortened: as §1
Candida orthopsilosis [3] = test: Antifungal activity against Candida orthopsilosis 981224 by CLSI method; assay type: functional; conditions: Lodderomyces orthopsilosis
[4] = Inhibition of Candida albicans ATCC 90028 glucan synthase assessed as [3H]UDPG incorporation; procedure, shortened: as §1
Candida albicans [5] = test: Antifungal activity against Candida albicans ATCC 36082 by CLSI method; assay type: functional
[6] = Inhibition of Candida albicans Sc5314 glucan synthase assessed as [3H]UDPG incorporation; procedure, shortened: as §1
[7] = Inhibition of Saccharomyces cerevisiae BY4742 glucan synthase assessed as [3H]UDPG incorporation; procedure, shortened: as §1
[8] = Inhibition of Candida metapsilosis am-2006-0113 glucan synthase assessed as [3H]UDPG incorporation; procedure, shortened: as §1
[9] = Inhibition of Candida metapsilosis 960161 glucan synthase assessed as [3H]UDPG incorporation; procedure, shortened: as §1
Nakaseomyces glabratus [10] = test: Antifungal activity against Candida glabrata T51916 by CLSI method; assay type: functional
Candida metapsilosis [11] = test: Antifungal activity against Candida metapsilosis 960161 by CLSI method; assay type: functional; conditions: Lodderomyces metapsilosis
[12] = Inhibition of Candida orthopsilosis H10 glucan synthase assessed as [3H]UDPG incorporation; procedure, shortened: as §1
Candida albicans [13] = test: Antifungal activity against Candida albicans Sc5314 by CLSI method; assay type: functional
Candida albicans [14] = test: Antifungal activity against Candida albicans M122 by CLSI method; assay type: functional
[15] = Inhibition of Candida parapsilosis H4 glucan synthase assessed as [3H]UDPG incorporation; procedure, shortened: as §1
[16] = Inhibition of Candida orthopsilosis 981224 glucan synthase assessed as [3H]UDPG incorporation; procedure, shortened: as §1
Candida parapsilosis [17] = test: Antifungal activity against Candida parapsilosis H4 by CLSI method; assay type: functional; conditions: Lodderomyces parapsilosis
[18] = Inhibition of Candida albicans ATCC 36082 glucan synthase assessed as [3H]UDPG incorporation; procedure, shortened: as §1
[19] = Inhibition of Candida albicans M122 glucan synthase assessed as [3H]UDPG incorporation; procedure, shortened: as §1
[20] = Inhibition of Candida parapsilosis H5 glucan synthase assessed as [3H]UDPG incorporation; procedure, shortened: as §1
Nakaseomyces glabratus [21] = test: Antifungal activity against Candida glabrata ATCC 90030 by CLSI method; assay type: functional
[22] = Inhibition of Candida glabrata ATCC 90030 glucan synthase assessed as [3H]UDPG incorporation; parameters: species or system Nakaseomyces glabratus; procedure, shortened: as §1
Saccharomyces cerevisiae [23] = test: Antifungal activity against FKS1 deficient Saccharomyces cerevisiae BY4742 by CLSI method; assay type: functional
Saccharomyces cerevisiae [24] = test: Antifungal activity against Saccharomyces cerevisiae BY4742-FKS1P649A mutant by CLSI method; assay type: functional
Procedure, shortened: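 Broth microdilution following CLSI M27-A2, run in YPD broth (1% yeast extract, 2% Bacto peptone, 2% dextrose). MICs are geometric means of at least three repetitions on three separate days.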

Candida parapsilosis [25] = test: Antifungal activity against Candida parapsilosis ATCC 22019 by CLSI method; assay type: functional; conditions: Lodderomyces parapsilosis
Candida metapsilosis [26] = test: Antifungal activity against Candida metapsilosis am-2006-0113 by CLSI method; assay type: functional; conditions: Lodderomyces metapsilosis
[27] = Inhibition of Saccharomyces cerevisiae BY4742-FKS1P649A mutant glucan synthase assessed as [3H]UDPG incorporation; procedure, shortened: as §1
Candida orthopsilosis [28] = test: Antifungal activity against Candida orthopsilosis H10 by CLSI method; assay type: functional; conditions: Lodderomyces orthopsilosis
Saccharomyces cerevisiae [29] = test: Antifungal activity against Saccharomyces cerevisiae BY4742 by CLSI method; assay type: functional
Candida parapsilosis [30] = test: Antifungal activity against Candida parapsilosis H5 by CLSI method; assay type: functional; conditions: Lodderomyces parapsilosis
Candida albicans [31] = test: Antifungal activity against Candida albicans ATCC 90028 by CLSI method; assay type: functional

SMILES: CC[C@H](C)C[C@H](C)CCCCCCCCC(=O)N[C@H]1C[C@@H](O)[C@@H](NCCN)NC(=O)[C@@H]2[C@@H](O)CCN2C(=O)[C@H]([C@H](O)CCN)NC(=O)[C@H]([C@H](O)[C@@H](O)c2ccc(O)cc2)NC(=O)[C@@H]2C[C@@H](O)CN2C(=O)[C@H]([C@@H](C)O)NC1=O [CASPOFUNGIN]
- IC50 [1]: 0.02121 µg/mL (≈ 0.0194 µM)
- Ki [1]: 0.04799 µg/mL (≈ 0.0439 µM)
- IC50 [2]: 0.1575 µg/mL (≈ 0.144 µM)
- Ki [2]: 0.1945 µg/mL (≈ 0.178 µM)
- MIC (Candida orthopsilosis [3]): 0.79 µg/mL (≈ 0.723 µM)
- IC50 [4]: 0.00052 µg/mL (≈ 0.000476 µM)
- Ki [4]: 0.00095 µg/mL (≈ 0.000869 µM)
- MIC (Candida albicans [5]): 0.2 µg/mL (≈ 0.183 µM)
- Ki [6]: 0.00297 µg/mL (≈ 0.00272 µM)
- IC50 [7]: 0.06554 µg/mL (≈ 0.0599 µM)
- Ki [7]: 0.18394 µg/mL (≈ 0.168 µM)
- IC50 [8]: 0.04028 µg/mL (≈ 0.0368 µM)
- Ki [8]: 0.0769 µg/mL (≈ 0.0703 µM)
- IC50 [9]: 0.02515 µg/mL (≈ 0.023 µM)
- Ki [9]: 0.08045 µg/mL (≈ 0.0736 µM)
- MIC (Nakaseomyces glabratus [10]): 2 µg/mL (≈ 1.83 µM)
- MIC (Candida metapsilosis [11]): 1 µg/mL (≈ 0.915 µM)
- IC50 [12]: 0.05816 µg/mL (≈ 0.0532 µM)
- Ki [12]: 0.00429 µg/mL (≈ 0.00392 µM)
- MIC (Candida albicans [13]): 0.4 µg/mL (≈ 0.366 µM)
- MIC (Candida albicans [14]): 4 µg/mL (≈ 3.66 µM)
- IC50 [15]: 0.07919 µg/mL (≈ 0.0724 µM)
- Ki [15]: 0.00393 µg/mL (≈ 0.00359 µM)
- IC50 [16]: 0.07526 µg/mL (≈ 0.0688 µM)
- Ki [16]: 0.0074 µg/mL (≈ 0.00677 µM)
- MIC (Candida parapsilosis [17]): 2.24 µg/mL (≈ 2.05 µM)
- IC50 [18]: 0.0006 µg/mL (≈ 0.000549 µM)
- Ki [18]: 0.00046 µg/mL (≈ 0.000421 µM)
- IC50 [19]: 0.07948 µg/mL (≈ 0.0727 µM)
- Ki [19]: 0.292 µg/mL (≈ 0.267 µM)
- IC50 [20]: 0.01253 µg/mL (≈ 0.0115 µM)
- Ki [20]: 0.00601 µg/mL (≈ 0.0055 µM)
- MIC (Nakaseomyces glabratus [21]): 0.1 µg/mL (≈ 0.0915 µM)
- IC50 [22]: 0.00312 µg/mL (≈ 0.00285 µM)
- MIC (Saccharomyces cerevisiae [23]): 0.02 µg/mL (≈ 0.0183 µM)
- MIC (Saccharomyces cerevisiae [24]): 0.5 µg/mL (≈ 0.457 µM)
- MIC (Candida parapsilosis [25]): 1.4 µg/mL (≈ 1.28 µM)
- MIC (Candida metapsilosis [26]): 0.79 µg/mL (≈ 0.723 µM)
- IC50 [27]: 1.32867 µg/mL (≈ 1.22 µM)
- Ki [27]: 1.215 µg/mL (≈ 1.11 µM)
- MIC (Candida orthopsilosis [28]): 1 µg/mL (≈ 0.915 µM)
- MIC (Saccharomyces cerevisiae [29]): 0.03 µg/mL (≈ 0.0274 µM)
- MIC (Candida parapsilosis [30]): 2.24 µg/mL (≈ 2.05 µM)
- MIC (Candida albicans [31]): 0.2 µg/mL (≈ 0.183 µM)

SMILES: CCCCCOc1ccc(-c2cc(-c3ccc(C(=O)N[C@H]4C[C@@H](O)[C@@H](O)NC(=O)[C@@H]5[C@@H](O)[C@@H](C)CN5C(=O)[C@H]([C@H](O)CC(N)=O)NC(=O)[C@H]([C@H](O)[C@@H](O)c5ccc(O)c(OS(=O)(=O)O)c5)NC(=O)[C@@H]5C[C@@H](O)CN5C(=O)[C@H]([C@@H](C)O)NC4=O)cc3)no2)cc1 [MICAFUNGIN] (X1-[Orn(4R-OH,5R-OH)]T[Hyp][hTyr(3S-OH,4S-OH,3'-OSO3H)][Gln(3R-OH)][Pro(3S-OH,4S-Me)]; lactam 1-C)
- IC50 [1]: 0.24527 µg/mL (≈ 0.193 µM)
- Ki [1]: 0.476 µg/mL (≈ 0.375 µM)
- IC50 [2]: 0.11235 µg/mL (≈ 0.0884 µM)
- Ki [2]: 0.51 µg/mL (≈ 0.401 µM)
- MIC (Candida orthopsilosis [3]): 1.26 µg/mL (≈ 0.992 µM)
- IC50 [4]: 0.0102 µg/mL (≈ 0.00803 µM)
- Ki [4]: 0.0235 µg/mL (≈ 0.0185 µM)
- MIC (Candida albicans [5]): 0.02 µg/mL (≈ 0.0157 µM)
- IC50 [6]: 0.05825 µg/mL (≈ 0.0459 µM)
- Ki [6]: 0.0275 µg/mL (≈ 0.0216 µM)
- IC50 [7]: 0.15945 µg/mL (≈ 0.126 µM)
- Ki [7]: 0.17901 µg/mL (≈ 0.141 µM)
- IC50 [8]: 0.07032 µg/mL (≈ 0.0554 µM)
- Ki [8]: 0.266 µg/mL (≈ 0.209 µM)
- IC50 [9]: 0.11373 µg/mL (≈ 0.0895 µM)
- Ki [9]: 0.3825 µg/mL (≈ 0.301 µM)
- MIC (Nakaseomyces glabratus [10]): 0.4 µg/mL (≈ 0.315 µM)
- MIC (Candida metapsilosis [11]): 1.59 µg/mL (≈ 1.25 µM)
- IC50 [12]: 0.1527 µg/mL (≈ 0.12 µM)
- Ki [12]: 0.1775 µg/mL (≈ 0.14 µM)
- MIC (Candida albicans [13]): 0.05 µg/mL (≈ 0.0394 µM)
- MIC (Candida albicans [14]): 0.25 µg/mL (≈ 0.197 µM)
- IC50 [15]: 0.34083 µg/mL (≈ 0.268 µM)
- Ki [15]: 0.486 µg/mL (≈ 0.383 µM)
- IC50 [16]: 0.07752 µg/mL (≈ 0.061 µM)
- Ki [16]: 0.248 µg/mL (≈ 0.195 µM)
- MIC (Candida parapsilosis [17]): 1.12 µg/mL (≈ 0.882 µM)
- IC50 [18]: 0.01888 µg/mL (≈ 0.0149 µM)
- Ki [18]: 0.0155 µg/mL (≈ 0.0122 µM)
- IC50 [19]: 0.9431 µg/mL (≈ 0.742 µM)
- Ki [19]: 2.59 µg/mL (≈ 2.04 µM)
- IC50 [20]: 0.49363 µg/mL (≈ 0.389 µM)
- Ki [20]: 0.261 µg/mL (≈ 0.205 µM)
- MIC (Nakaseomyces glabratus [21]): 0.06 µg/mL (≈ 0.0472 µM)
- IC50 [22]: 0.00068 µg/mL (≈ 0.000535 µM)
- MIC (Saccharomyces cerevisiae [23]): 0.015 µg/mL (≈ 0.0118 µM)
- MIC (Saccharomyces cerevisiae [24]): 0.5 µg/mL (≈ 0.394 µM)
- MIC (Candida parapsilosis [25]): 1.6 µg/mL (≈ 1.26 µM)
- MIC (Candida metapsilosis [26]): 1.59 µg/mL (≈ 1.25 µM)
- IC50 [27]: 5.199 µg/mL (≈ 4.09 µM)
- Ki [27]: 5.7065 µg/mL (≈ 4.49 µM)
- MIC (Candida orthopsilosis [28]): 0.63 µg/mL (≈ 0.496 µM)
- MIC (Saccharomyces cerevisiae [29]): 0.03 µg/mL (≈ 0.0236 µM)
- MIC (Candida parapsilosis [30]): 1.26 µg/mL (≈ 0.992 µM)
- MIC (Candida albicans [31]): 0.03 µg/mL (≈ 0.0236 µM)
